In brackets after ≈: the same amount, converted by molar mass. Activity calls are given as the source filed them. The rule behind the calls is not given here.
What was measured:
[1] = system: Mycobacterium tuberculosis; assay: microbe, parasite or virus in culture; format: functional; conditions: H37Ra
[2] = system: Mycobacterium tuberculosis; assay: Antimycobacterial activity against Mycobacterium tuberculosis H37Ra at 10 uM; format: functional, organism-based
[3] = molecular target: T1, Bifunctional epoxide hydrolase 2 (Homo sapiens, UniProt P34913);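 also: recombinant enzyme with CMNPC substrate, fluorescence readout of 6-methoxy-2-naphthaldehyde formed over a 10 min reaction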
T1 sequence (P34913 whole entry): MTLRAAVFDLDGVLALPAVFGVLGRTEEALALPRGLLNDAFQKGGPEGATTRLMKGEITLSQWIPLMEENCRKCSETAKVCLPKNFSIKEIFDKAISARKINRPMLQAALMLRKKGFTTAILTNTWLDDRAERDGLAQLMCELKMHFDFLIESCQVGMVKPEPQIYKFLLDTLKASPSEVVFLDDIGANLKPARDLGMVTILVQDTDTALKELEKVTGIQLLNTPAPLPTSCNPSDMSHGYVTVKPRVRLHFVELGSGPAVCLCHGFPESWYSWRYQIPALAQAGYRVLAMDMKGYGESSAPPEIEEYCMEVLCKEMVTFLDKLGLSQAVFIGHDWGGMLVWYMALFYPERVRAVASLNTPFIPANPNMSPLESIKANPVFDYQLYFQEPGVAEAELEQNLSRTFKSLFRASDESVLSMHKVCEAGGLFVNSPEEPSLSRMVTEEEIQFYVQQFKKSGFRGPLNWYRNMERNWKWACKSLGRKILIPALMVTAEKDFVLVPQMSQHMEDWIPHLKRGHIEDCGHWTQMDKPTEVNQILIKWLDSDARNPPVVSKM

[4] = system: Mycobacterium tuberculosis; assay: Inhibition of Mycobacterium tuberculosis epoxide hydrolase E expressed in Escherichia coli BL21AI cells using cyano(6-methoxy-2-napthalenyl)methyl[(2,3)-3-phenyloxiranyl] methyl ester carbonate as substrate at 10 nM preincubated for 10 mins before substrate addition measured after 30 mins by spectrofluorometric analysis
[5] = mycobacterium tuberculosis h37ra, cytosol, 5 µM
[6] = system: Mycobacterium tuberculosis; assay: Antimycobacterial activity against Mycobacterium tuberculosis H37Ra infected in gamma interferon-knockout mouse assessed as reduction in lung CFU load at 25 mg/kg, po BID dosage beginning at 15 post infection for 9 days (reference value: 8.86 +/- 0.02 log10CFU); format: functional
[7] = system: Mycobacterium tuberculosis; assay: Antimycobacterial activity against Mycobacterium tuberculosis H37Ra infected in gamma interferon-knockout mouse assessed as reduction in spleen CFU load at 25 mg/kg, po BID dosage beginning at 15 post infection for 9 days (reference value: 7.30 +/- 0.09 log10CFU); format: functional
[8] = system: Mycobacterium tuberculosis; assay: Antimycobacterial activity against Mycobacterium tuberculosis H37Ra infected in gamma interferon-knockout mouse assessed as reduction in lung CFU load at 150 mg/kg, po BID dosage beginning at 15 post infection for 9 days (reference value: 8.86 +/- 0.02 log10CFU); format: functional
[9] = system: Mycobacterium tuberculosis; assay: Antimycobacterial activity against Mycobacterium tuberculosis H37Ra infected in gamma interferon-knockout mouse assessed as reduction in spleen CFU load at 150 mg/kg, po BID dosage beginning at 15 post infection for 9 days (reference value: 7.30 +/- 0.09 log10CFU); format: functional
[10] = Drug uptake in mouse serum at 140 mg/kg, po administered in 30% Captisol measured after 2 hrs by LC-MS/MS analysis; format: ADME, organism-based; set-up: dose 140 mg/kg, route oral; conditions: read-out: Drug uptake
How it was run: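 Non-genetically modified mice were dosed at 140 mg/kg in 30% Captisol by gavage. Blood was clotted for at least 1 h and spun at ~3000g for 15 min, and serum was frozen at −70°C. Serum was diluted 4:1 with methanol containing warfarin (final 5 μM) as internal standard and centrifuged. Samples were quantified by LC/MS against a 7-point calibration curve.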

Compound	MIC [1] [µg/mL]	IC50 [3] [nM]	further results
COC(=O)c1ccc(NC(=O)NC2CCCCCC2)cc1	3.63 (≈ 12.5 µM)	12.3	Activity [2]: inactive
COC(=O)c1cccc(O[C@H]2CC[C@@H](NC(=O)NC34CC5CC(CC(C5)C3)C4)CC2)c1	> 85	2.5	Activity [2]: inactive
O=C(Nc1ccc(OCCCN2CCOCC2)cc1)NC12CC3CC(CC(C3)C1)C2	> 17		inhibition [4]: 19%; Drug uptake [5]: 103 ng
COC(=O)Cc1ccc(NC(=O)NC23CC4CC(CC(C4)C2)C3)cc1	2.1 (≈ 6.13 µM)	4.4	
O=C(NCCCCCOCCOCCOCc1ccccc1)NC12CC3CC(CC(C3)C1)C2	46 (≈ 100 µM)	10.8	
O=C(Nc1ccc(C(=O)c2ccccc2)cc1)NC12CC3CC(CC(C3)C1)C2	1.8 (≈ 4.81 µM)	1.6	
CCOCCOCC(OC(=O)CCCNC(=O)NC12CC3CC(CC(C3)C1)C2)c1ccccc1 (stereo not drawn)	95 (≈ 201 µM)	4.2	
O=C(NC12CC3CC(CC(C3)C1)C2)N[C@H]1CC[C@@H](Oc2ccc(C(F)(F)F)cn2)CC1	1.37 (≈ 3.13 µM)	1.8	
O=C(NC1CCCC(C(=O)N2CCC(N3CCOCC3)CC2)C1)NC12CC3CC(CC(C3)C1)C2 (stereo not drawn)	> 95	6.1	
O=C(Nc1ccc(OCCOCCOCC(F)(F)F)cc1)NC12CC3CC(CC(C3)C1)C2	11 (≈ 24.1 µM)	3.3	
O=C(NC1CCCC(C(=O)NN2CCOCC2)C1)NC12CC3CC(CC(C3)C1)C2 (stereo not drawn)	> 84	25.8	
NNC(=O)c1ccncc1 [ISONIAZID]	0.08 (≈ 0.583 µM)		log10cfu [6]: 5.41; log10cfu [7]: 3.63
CCOC(=O)c1ccc(O[C@H]2CC[C@@H](NC(=O)NC34CC5CC(CC(C5)C3)C4)CC2)cc1	8.3 (≈ 18.8 µM)	1.6	
COCCOCCCCCNC(=O)NC12CC3CC(CC(C3)C1)C2	68 (≈ 201 µM)	12.1	
O=C(Nc1cccc(C(=O)NCC2CN(Cc3ccccc3)CCO2)c1)NC12CC3CC(CC(C3)C1)C2 (stereo not drawn)	> 101	13.6	
O=C(Nc1cccc(C(=O)NCCCN2CCOCC2)c1)NC12CC3CC(CC(C3)C1)C2	> 33	57.9	
O=C(NCCCc1ccccc1)NC12CC3CC(CC(C3)C1)C2	0.7 (≈ 2.24 µM)	1	
O=C(Nc1cccc(C(=O)c2ccccc2)c1)NC12CC3CC(CC(C3)C1)C2	4.68 (≈ 12.5 µM)	2.7	
O=C(Nc1ccc(O)c(Cl)c1)NC12CC3CC(CC(C3)C1)C2	2 (≈ 6.23 µM)	5.1	
CCCCCO[C@H]1CC[C@H](NC(=O)NC23CC4CC(CC(C4)C2)C3)CC1	25 (≈ 69 µM)		inhibition [4]: 93%; Drug uptake [5]: 128 ng
O=C(NN1CCOCC1)NC12CC3CC(CC(C3)C1)C2	> 56	12800	
CCOC(=O)COc1ccc(NC(=O)NC23CC4CC(CC(C4)C2)C3)cc1	4.7 (≈ 12.6 µM)	0.8	
O=C(Nc1ccc(OCCN2CCOCC2)cc1Cl)NC12CC3CC(CC(C3)C1)C2	> 87	2.4	
Cc1cccc(NC(=O)NC23CC4CC(CC(C4)C2)C3)c1	1.1 (≈ 3.87 µM)	6.1	

Compound	MIC [1] [µg/mL]	IC50 [3] [nM]	further results
CCOC(=O)C(F)(F)Oc1ccc(NC(=O)NC23CC4CC(CC(C4)C2)C3)cc1	1.28 (≈ 3.13 µM)	0.8	
O=C(Nc1cccc(Oc2ccccc2)c1)NC12CC3CC(CC(C3)C1)C2	2.27 (≈ 6.26 µM)	0.9	
O=C(Nc1ccc(Oc2ccccc2)cc1)NC12CC3CC(CC(C3)C1)C2	0.1 (≈ 0.276 µM)	0.5	
O=C(Nc1ccc(OC(F)(F)F)cc1)Nc1ccc(OC(F)(F)F)cc1	4.75 (≈ 12.5 µM)	9.6	
O=C(CCCCCCOCc1ccccc1)NC12CC3CC(CC(C3)C1)C2	9.24 (≈ 25 µM)	66.5	
O=C(Nc1cccc(C(=O)O)c1)NC12CC3CC(CC(C3)C1)C2	7.8 (≈ 24.8 µM)		Activity [2]: Active
COC(=O)c1ccc(NC(=O)NC23CC4CC(CC(C4)C2)C3)cc1O	1.1 (≈ 3.19 µM)		Activity [2]: inactive; log10cfu [8]: 8.77; log10cfu [9]: 7.31; concentration at 2 h [10]: 3000 nM
CC(C)c1ccc(NC(=O)NCC2CCCCC2)cc1	1.72 (≈ 6.27 µM)	1.1	
O=C(Nc1ccc(N2CCOCC2)cc1)NC12CC3CC(CC(C3)C1)C2	18 (≈ 50.6 µM)	5.2	
O=C(NC12CC3CC(CC(C3)C1)C2)N[C@H]1CC[C@H](Oc2ccc(C(=O)O)cc2)CC1	21 (≈ 50.9 µM)		Activity [2]: inactive
COC(=O)c1ccc(NC(=O)NC2C3CC4CC(C3)CC2C4)cc1O (stereo not drawn)	0.1 (≈ 0.29 µM)		log10cfu [8]: 8.74; log10cfu [9]: 7.33
O=C(Nc1cccc(OC(F)F)c1)NC12CC3CC(CC(C3)C1)C2	0.8 (≈ 2.38 µM)	2.6	
O=C(Nc1ccc(F)c(F)c1F)NC1C2CC3CC(C2)CC1C3 (stereo not drawn)			inhibition [4]: 68%
O=C(NC12CC3CC(CC(C3)C1)C2)N[C@H]1CC[C@H](OC(=O)c2ccccc2)CC1	> 79	1	Activity [2]: inactive
COCC(=O)c1ccc(O[C@H]2CC[C@@H](NC(=O)NC34CC5CC(CC(C5)C3)C4)CC2)cc1	5.51 (≈ 12.5 µM)	3.8	
CC(C)(C)c1ccc(NC(=O)NC2CCCCC2)cc1	1.72 (≈ 6.27 µM)	3.9	
O=C(NCC1CCCCC1)Nc1cccc(Cl)c1	1.67 (≈ 6.26 µM)	2.6	
CCCCCCCCCCCC(=O)NC12CC3CC(CC(C3)C1)C2	4.17 (≈ 12.5 µM)	159	
O=C(Nc1cccc([N+](=O)[O-])c1)N[C@H]1CC[C@H](OCc2c(F)cccc2F)CC1	10.1 (≈ 25 µM)	90	
O=C(Nc1cccc(C(F)(F)F)c1)NC1CCCCC1	1.79 (≈ 6.25 µM)	8.7	
O=C(NC12CC3CC(CC(C3)C1)C2)N[C@H]1CC[C@@H](OC2CCCCC2)CC1	> 75	1.6	
O=C(Nc1cccc(OC(F)(F)F)c1)NC12CC3CC(CC(C3)C1)C2	0.2 (≈ 0.564 µM)	3.1	
COC(=O)CCc1ccc(NC(=O)NC23CC4CC(CC(C4)C2)C3)cc1	2.2 (≈ 6.17 µM)	2	
